Measurements collected from several papers.
Each line is one published result; the experiments were not run side by side.
CYP2C19: Cytochrome P450 2C19 (CYP2C19, Homo sapiens, UniProt P33261)

Cl.Cl.O=C(CCN1CCCCC1)c1ccc(-c2ccc(C(=O)CCN3CCCCC3)cc2)cc1
Tmax (Sprague-Dawley rat, plasma; oral, 50 mg/kg): 0.65 h

Cc1ncc2n1-c1ccc(Cl)cc1C(c1ccccc1F)=NC2
compound remaining (metabolic stability; beagle dog, hepatocytes; 1 µM, 4 h): 3%

COC(=O)C1CCN(C(=O)c2ccc(N(C)Cc3cnc4nc(N)nc(N)c4n3)cc2)CC1
inhibition (CYP2C19; enzyme activity, inhibitor, luciferase; 10 µM): -29.4%

CC(C)(C)NC(=O)N[C@H](C(=O)N1C[C@H]2[C@@H]([C@H]1C(=O)NC(CC1CCC1)C(=O)C(N)=O)C2(C)C)C(C)(C)C (stereo partly drawn)
CC50 (A549; cell growth or viability, neutral red; 48 h): > 100 µM

COc1cc2c(c(OC)c1OC)-c1ccc(OC)c(=O)cc1[C@@H](NC(C)=O)CC2
CC50 (HFF-1; cell growth or viability, resazurin; 72 h): 0.024 µM

O=S(=O)([O-])c1cccc(P(c2ccccc2)c2ccccc2)c1.[Na+]
CC50 (NIH3T3; cell growth or viability, resazurin; 18 h): 189 µg/mL

CN1CCCCC1Cn1cc(C(=O)c2cc([N+](=O)[O-])ccc2I)c2ccccc21 (racemic)
C0 (mouse, plasma; intravenous, 25 mg/kg): 6 µg/mL

COC(=O)C1CCN(C(=O)c2ccc(NCc3cnc4nc(N)nc(N)c4n3)cc2)CC1
inhibition (CYP2C19; enzyme activity, inhibitor, luciferase; 10 µM): -23.4%

CC(C)C[C@H](NC(=O)[C@@H](NC(=O)c1ccoc1)C(C)C)C(=O)N[C@H](C=O)C[C@@H]1CCCNC1=O
CC50 (A549; cell growth or viability, MTT; 24 h): > 100 µM

CCOC(=O)[C@@](C)(O)[C@@H]1C[C@@H](CO[Si](c2ccccc2)(c2ccccc2)C(C)(C)C)O[C@H]1n1cc(F)c(=O)[nH]c1=O
CC50 (A549; cell growth or viability, MTT; 42 h): 236 µM

CC(C)C[C@H](NC(=O)[C@@H](NC(=O)c1ccc(Cl)cc1)C(C)C)C(=O)N[C@H](C=O)C[C@@H]1CCCNC1=O
CC50 (A549; cell growth or viability, MTT; 24 h): > 100 µM

N=c1c2c(-c3ccccc3)c(-c3ccccc3)n(Cc3ccccc3)c2ncn1[C@H]1CC[C@H](O)CC1
clearance (male beagle dog, plasma; intravenous, 0.5 mg/kg, single dose): 1.2 mL/min/kg

CC(C)C[C@H](NC(=O)[C@H](CC1CCCCC1)NC(=O)/C=C/c1ccccc1)C(=O)N[C@H](C=O)C[C@@H]1CCCNC1=O
CC50 (A549; cell growth or viability, MTT; 24 h): > 100 µM

CCC[C@@](N)(CO)CCc1ccc(OCCCCCC(C)C)cc1
Cmax (dog, plasma; oral, 2.5 mg/kg): 69.2 nM

CC(C)C[C@H](NC(=O)[C@@H](NC(=O)/C=C/c1ccccc1F)C(C)C)C(=O)N[C@H](C=O)C[C@@H]1CCCNC1=O
CC50 (A549; cell growth or viability, MTT; 24 h): > 100 µM

O=C[C@H](C[C@@H]1CCNC1=O)NC(=O)[C@H](CC1CCCCC1)NC(=O)c1cc2ccccc2[nH]1
Cmax (dog, plasma; intravenous, 4 mg/kg): 9770 µg/mL

C[C@H](NC(=O)/C=C/c1ccccc1)C(=O)N[C@H](C=O)C[C@@H]1CCCNC1=O
CC50 (A549; cell growth or viability, MTT; 24 h): > 100 µM

COC(=O)C(NC(=O)c1cn(CCCCCF)c2ccccc12)C(C)(C)C (stereo not drawn)
Tmax (male Sprague-Dawley rat, plasma; subcutaneous, 200 µg/kg): 2.83 h
